Tests used:
[1] = target: T1, Sphingosine kinase 2 (Homo sapiens) (UniProt Q9NRA0); experiment: Rate of phosphorylation of labeled sphingosine derivative by human SPHK-2 expressed in HEK293 cells relative to rate of D-sphingosine; assay type: functional, cell-based
T1 sequence (whole entry): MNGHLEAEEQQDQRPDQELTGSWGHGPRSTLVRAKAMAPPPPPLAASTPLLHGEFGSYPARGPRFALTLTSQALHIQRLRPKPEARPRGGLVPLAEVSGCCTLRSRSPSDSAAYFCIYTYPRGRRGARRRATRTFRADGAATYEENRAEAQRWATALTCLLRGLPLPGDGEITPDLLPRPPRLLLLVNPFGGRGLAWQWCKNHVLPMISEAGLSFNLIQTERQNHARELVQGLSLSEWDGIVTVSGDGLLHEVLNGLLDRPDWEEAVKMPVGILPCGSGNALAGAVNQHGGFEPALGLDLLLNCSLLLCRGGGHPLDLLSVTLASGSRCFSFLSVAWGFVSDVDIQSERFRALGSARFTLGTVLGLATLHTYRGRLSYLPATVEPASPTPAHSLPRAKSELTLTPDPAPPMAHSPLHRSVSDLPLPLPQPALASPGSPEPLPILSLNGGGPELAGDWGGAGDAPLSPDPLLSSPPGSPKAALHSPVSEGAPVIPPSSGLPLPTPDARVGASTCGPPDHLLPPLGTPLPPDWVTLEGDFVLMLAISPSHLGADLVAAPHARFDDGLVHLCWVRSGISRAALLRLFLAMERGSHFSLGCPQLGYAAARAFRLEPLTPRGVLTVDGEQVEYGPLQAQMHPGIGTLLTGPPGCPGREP
Outline: (§1)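 Enzyme source was the cytoplasmic fraction of HEK-293 cells overexpressing human SPHK-1 or -2. Incubation was at 30 °C for time points up to 2 h. Lipids were extracted, separated by TLC and quantified by phosphorimaging, and rates were expressed relative to sphingosine.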

[2] = target: Sphingosine kinase 1 (Homo sapiens) (UniProt Q9NYA1); experiment: Rate of phosphorylation of labeled sphingosine derivative by human SPHK-1 expressed in HEK293 cells relative to rate of D-sphingosine; assay type: functional, cell-based; outline: as §1
Sequence of Sphingosine kinase 1 (Homo sapiens) (Q9NYA1 whole entry): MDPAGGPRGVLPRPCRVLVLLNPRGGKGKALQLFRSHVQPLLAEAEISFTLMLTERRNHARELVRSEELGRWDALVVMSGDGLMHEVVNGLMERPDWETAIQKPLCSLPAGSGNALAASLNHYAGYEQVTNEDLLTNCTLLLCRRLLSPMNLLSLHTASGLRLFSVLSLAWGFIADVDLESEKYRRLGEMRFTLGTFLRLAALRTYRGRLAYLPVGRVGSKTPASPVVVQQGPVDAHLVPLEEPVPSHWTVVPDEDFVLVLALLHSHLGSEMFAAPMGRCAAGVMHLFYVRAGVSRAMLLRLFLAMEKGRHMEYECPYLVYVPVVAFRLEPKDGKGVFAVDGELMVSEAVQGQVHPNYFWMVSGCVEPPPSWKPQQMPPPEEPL

Structure (SMILES) | Rate [1] | Rate [2]
N[C@@H](CO)[C@H](O)/C=C/CCCOC(=O)CCCCCCCCCc1ccc2ccc3cccc4ccc1c2c34 | 0.065 | 0.024
N[C@@H](CO)[C@H](O)/C=C/CCCCCCCCCCOC(=O)c1ccc2ccc3cccc4ccc1c2c34 | 1.25 | 0.83
NC(CO)[C@H](O)/C=C/CCCCCCCCCCNS(=O)(=O)c1ccc2ccc3cccc4ccc1c2c34 (some centres undefined) | 0.83 | 0.051
CN(C)c1ccc(S(=O)(=O)NCCCCCCCCCC/C=C/C(O)C(N)CO)c2ccccc12 (single isomer, unassigned) | 0.026 | 0.063
NC(CO)[C@H](O)/C=C/CCCCCCCCCCNc1ccc([N+](=O)[O-])c2nonc12 (single isomer, unassigned) | 0.48 | 0.5

Second part, the molecule after the results:

Rate [1] | Rate [2] | Structure (SMILES)
0.83 | 0.078 | N[C@@H](CO)[C@H](O)/C=C/CCCOC(=O)CCCCCc1ccc2ccc3cccc4ccc1c2c34
0.14 | 0.048 | N[C@@H](CO)[C@H](O)/C=C/CCCOC(=O)CCCc1ccc2ccc3cccc4ccc1c2c34
